Data: ChEMBL document CHEMBL3297668, “Synthesis of truncated analogues of preptin-(1–16), and investigation of their ability to stimulate osteoblast proliferation” (Bioorg Med Chem, 2014)
Activity calls are given as the source filed them. No cut-off for these calls is given here. Where a SMILES comes first, the peptide text is derived from it.

The molecules below were run on Osteoblast (assay: Stimulation of proliferation of foetal rat osteoblasts at 10 '-10 to 10 '-8 M after 18 to 24 hrs by [3H]-thymidine incorporation assay relative to control).
Type: functional, cell-based
How it was run: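 Osteoblasts from 20-day fetal rat calvariae (collagenase digests 3 and 4) were expanded in FBS medium with ascorbate-2-phosphate, seeded at 2.5 × 10⁴ cells/well in 5% FBS/MEM for 24 h, then growth-arrested 24 h in 0.1% BSA/5 µg/mL ascorbate-2-phosphate. Peptide treatment 24 h, with [³H]-thymidine pulse over the final 6 h. Result expressed as treatment/vehicle ratio. 6 wells/group, 3–4 experiments, ANOVA with Dunnett's test.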

Row | Molecule | Activity
1 | CC(=O)N[C@@H](CC(=O)O)C(=O)N[C@H](C(=O)N[C@@H](CO)C(=O)N[C@H](C(N)=O)[C@@H](C)O)C(C)C (Ac-DVST-NH2) | inactive
2 | CC(=O)N[C@@H](CC(=O)O)C(=O)N[C@H](C(=O)N[C@@H](CO)C(=O)N[C@H](C(=O)O)[C@@H](C)O)C(C)C (Ac-DVST-OH) | inactive
3 | CC(=O)N[C@@H](Cc1ccccc1)C(=O)N1CCC[C@H]1C(=O)N[C@@H](CCCNC(=N)N)C(=O)N[C@@H](Cc1ccc(O)cc1)C(N)=O (Ac-FPRY-NH2) | Active
4 | CC(=O)N[C@@H](Cc1ccccc1)C(=O)N1CCC[C@H]1C(=O)N[C@@H](CCCNC(=N)N)C(=O)N[C@@H](Cc1ccc(O)cc1)C(=O)O (Ac-FPRY-OH) | inactive
5 | CC(C)[C@H](NC(=O)[C@@H](N)CC(=O)O)C(=O)N[C@@H](CO)C(=O)N[C@H](C(N)=O)[C@@H](C)O (H-DVST-NH2) | inactive
6 | CC(C)[C@H](NC(=O)[C@@H](N)CC(=O)O)C(=O)N[C@@H](CO)C(=O)N[C@H](C(=O)O)[C@@H](C)O (H-DVST-OH) | inactive
7 | N=C(N)NCCC[C@H](NC(=O)[C@@H]1CCCN1C(=O)[C@@H](N)Cc1ccccc1)C(=O)N[C@@H](Cc1ccc(O)cc1)C(N)=O (H-FPRY-NH2) | inactive
8 | N=C(N)NCCC[C@H](NC(=O)[C@@H]1CCCN1C(=O)[C@@H](N)Cc1ccccc1)C(=O)N[C@@H](Cc1ccc(O)cc1)C(=O)O (H-FPRY-OH) | inactive
9 | Ac-DVSTSQAV-NH2 | inactive
10 | Ac-DVSTSQAV-OH | inactive
11 | Ac-DVSTSQAVLPDD-NH2 | inactive
12 | Ac-DVSTSQAVLPDD-OH | inactive
13 | Ac-DVSTSQAVLPDDFPRY-NH2 | Active
14 | Ac-DVSTSQAVLPDDFPRY-OH | inactive
15 | Ac-LPDDFPRY-NH2 | inactive
16 | Ac-LPDDFPRY-OH | inactive
17 | Ac-SQAVLPDDFPRY-NH2 | inactive
18 | Ac-SQAVLPDDFPRY-OH | inactive
19 | H-DVSTSQAV-OH | Active
20 | H-DVSTSQAVLPDD-NH2 | inactive
21 | H-DVSTSQAVLPDD-OH | inactive
22 | H-DVSTSQAVLPDDFPRY-NH2 | inactive
23 | H-DVSTSQAVLPDDFPRY-OH | Active
24 | H-LPDDFPRY-NH2 | inactive
25 | H-LPDDFPRY-OH | inactive
26 | H-SQAVLPDDFPRY-NH2 | inactive
27 | H-SQAVLPDDFPRY-OH | inactive

These molecules were tested on Osteoblast (assay: Stimulation of differentiation of rat osteoblasts assessed as increase in mineralized bone nodules at 10 '-9 M after 3 weeks using Von Kossa staining by bone nodule formation assay relative to control).
Type: functional, cell-based
How it was run: (§1)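 Primary osteoblasts from 20-day fetal rat calvariae (sequential collagenase digests 3 and 4) plated at 5 × 10⁴ cells/well in αMEM/10% FBS plus ascorbate-2-phosphate. At confluence (~3 days), medium switched to MEM/15% FBS with 50 µg/mL L-ascorbic acid-2-phosphate and 10 mM β-glycerophosphate, plus peptide; medium and peptide renewed twice weekly. Dexamethasone positive control. At 21 days, fixed in 10% neutral buffered formalin, Von Kossa stained, mineralized area quantified by image analysis.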

Row | Molecule | Activity
28 | H-DVSTSQAV-OH | Active

The molecules below were run on Osteoblast (assay: Stimulation of differentiation of rat osteoblasts assessed as increase in mineralized bone nodules at 10 '-10 to 10 '-9 M after 3 weeks using Von Kossa staining by bone nodule formation assay relative to control).
Type: functional, cell-based
How it was run: as §1

Row | Molecule | Activity
29 | CC(=O)N[C@@H](Cc1ccccc1)C(=O)N1CCC[C@H]1C(=O)N[C@@H](CCCNC(=N)N)C(=O)N[C@@H](Cc1ccc(O)cc1)C(N)=O (Ac-FPRY-NH2) | inactive
